# Measurements taken from ChEMBL document CHEMBL1139976, “Liver X receptor antagonists with a phthalimide skeleton derived from thalidomide-related glucosidase inhibitors” (Bioorg Med Chem Lett, 2007).
# Activity calls are given as the source filed them. The calls are words filed in the database; no cut-off is given here.
# Key:
# [1] = target: T1, Oxysterols receptor LXR-alpha (Homo sapiens, UniProt Q13133); assay: Antagonist activity at human recombinant LXRalpha expressed in HEK293 cells assessed as inhibition of T0901317-induced transcriptional activation by luciferase assay; format: functional, cell-based
# T1 sequence (Q13133 whole entry): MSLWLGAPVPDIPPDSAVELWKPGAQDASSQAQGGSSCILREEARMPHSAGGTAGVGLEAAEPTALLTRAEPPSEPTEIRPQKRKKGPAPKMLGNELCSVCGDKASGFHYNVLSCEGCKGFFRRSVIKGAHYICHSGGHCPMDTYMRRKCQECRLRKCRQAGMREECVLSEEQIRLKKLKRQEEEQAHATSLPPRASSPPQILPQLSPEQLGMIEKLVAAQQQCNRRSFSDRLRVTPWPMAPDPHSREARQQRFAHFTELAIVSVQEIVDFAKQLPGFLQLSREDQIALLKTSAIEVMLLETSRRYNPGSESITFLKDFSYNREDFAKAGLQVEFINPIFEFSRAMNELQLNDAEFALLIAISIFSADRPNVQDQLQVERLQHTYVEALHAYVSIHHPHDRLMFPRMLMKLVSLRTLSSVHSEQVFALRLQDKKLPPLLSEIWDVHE
# HEK293 = assay: Cytotoxicity against HEK293 cells at 100 uM; format: cell-based; conditions: human, hek293, 100 µM
# [2] = target: T2, Oxysterols receptor LXR-beta (Homo sapiens, UniProt P55055); assay: Antagonist activity at human recombinant LXRbeta expressed in HEK293 cells assessed as inhibition of T0901317-induced transcriptional activation by luciferase assay; format: functional, cell-based
# T2 sequence (P55055 whole entry): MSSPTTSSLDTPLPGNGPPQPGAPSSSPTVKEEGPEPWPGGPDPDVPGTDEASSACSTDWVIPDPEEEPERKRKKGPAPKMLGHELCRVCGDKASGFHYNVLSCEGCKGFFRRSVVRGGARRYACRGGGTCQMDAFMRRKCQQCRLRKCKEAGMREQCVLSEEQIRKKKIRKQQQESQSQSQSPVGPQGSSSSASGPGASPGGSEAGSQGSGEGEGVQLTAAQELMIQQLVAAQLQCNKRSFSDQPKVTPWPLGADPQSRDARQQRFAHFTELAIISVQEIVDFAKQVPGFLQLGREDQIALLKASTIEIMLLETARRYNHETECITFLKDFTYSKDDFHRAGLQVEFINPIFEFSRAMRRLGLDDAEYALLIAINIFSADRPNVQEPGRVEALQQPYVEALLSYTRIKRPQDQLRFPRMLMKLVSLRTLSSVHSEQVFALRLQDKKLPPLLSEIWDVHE
# Homo sapiens [3] = organism: Homo sapiens; assay: Inhibition of dipeptidylpeptidase 4
# [4] = Inhibition of alpha glucosidase; parameters: species or system Homo sapiens
# Method in brief: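 The enzyme (25 mU/mL) was preincubated with a range of compound concentrations in 10 mM phosphate buffer, pH 7.2, at 37 °C for 10 min. p-Nitrophenyl-alpha-D-glucopyranoside was then added to 0.16 mM final and incubated 30 min at 37 °C. The reaction was basified with 0.5 M Na2CO3 and released p-nitrophenol read at 400 nm. IC50 values were derived.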
# Homo sapiens [5] = organism: Homo sapiens; assay: Inhibition of maltase
# [6] = target: T3, Oxysterols receptor LXR-beta (Homo sapiens) (UniProt P55055); assay: Antagonist activity at human recombinant LXRbeta expressed in HEK293 cells assessed as inhibition of T0901317-induced transcriptional activation at 100 uM by luciferase assay; format: functional, cell-based
# T3 sequence (whole entry): T2 sequence (P55055 whole entry)
# Method in brief: (§1)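 GAL4 DNA-binding domain fused to human LXR (alpha or beta) as receptor plasmid, TK-MH100x4-LUC reporter, and CMX beta-galactosidase for normalization. HEK293 cells in DMEM with 5% FBS, 37 °C, 5% CO2. Transfected by calcium phosphate coprecipitation. Compounds added 8 h post-transfection together with 0.1 µM T0901317, whose response alone was set as 100%. Luciferase read on a luminometer. Three repeats, normalized averages.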
# [7] = target: T4, Oxysterols receptor LXR-alpha (Homo sapiens) (UniProt Q13133); assay: Antagonist activity at human recombinant LXRalpha expressed in HEK293 cells assessed as inhibition of T0901317-induced transcriptional activation at 100 uM by luciferase assay; format: functional, cell-based; method in brief: as §1
# T4 sequence (whole entry): T1 sequence (Q13133 whole entry)
Compound,IC50 [4] [µM],inhibition [6] [%],inhibition [7] [%],further results
CCCCCCc1ccccc1N1C(=O)c2ccccc2C1=O,24.7,,,IC50 [1]: 13 µM; Activity (HEK293): 57%; IC50 [2]: 65 µM; Activity (Homo sapiens [3]): inactive; Activity (Homo sapiens [5]): inactive
CC(C)c1cccc(C(C)C)c1N1C(=O)c2ccccc2C1=S,8,92,94,Activity (HEK293): 73%; Activity (Homo sapiens [3]): Active; Activity (Homo sapiens [5]): Active
O=C1c2ccccc2C(=O)N1c1ccccc1CCc1ccccc1,16.2,,,Activity (HEK293): 48%; Activity (Homo sapiens [3]): inactive; Activity (Homo sapiens [5]): inactive
O=C1c2cc(Cl)c(Cl)cc2C(=O)N1CCCCc1ccccc1,,35,50,
CC(C)c1cccc(C(C)C)c1N1C(=O)c2c(Cl)c(Cl)c(Cl)c(Cl)c2C1=O,2.4,49,61,
O=C1c2ccc(Cl)cc2C(=O)N1CCCCc1ccccc1,,45,66,

# The next lines start with results.
IC50 [4] [µM],inhibition [6] [%],inhibition [7] [%],Compound,further results
3.5,3,42,O=C1c2c(Cl)c(Cl)c(Cl)c(Cl)c2C(=O)N1CCCCCc1ccccc1,
4.5,52,59,O=C1c2c(Cl)c(Cl)c(Cl)c(Cl)c2C(=O)N1CCCc1ccccc1,
10.9,51,60,O=C1c2c(Cl)c(Cl)c(Cl)c(Cl)c2C(=O)N1Cc1ccccc1,
6,38,38,O=C1c2c(Cl)c(Cl)c(Cl)c(Cl)c2C(=O)N1CCc1ccccc1,
2,49,53,O=C1c2c(Cl)c(Cl)c(Cl)c(Cl)c2C(=O)N1CCCCc1ccccc1,
6.8,,,O=C1c2c(Cl)c(Cl)c(Cl)c(Cl)c2C(=O)N1CCCCCCCCCCc1ccccc1,Activity [6]: inactive; Activity [7]: inactive
2.6,,,O=C1c2c(Cl)c(Cl)c(Cl)c(Cl)c2C(=O)N1c1ccccc1,Activity [6]: inactive; Activity [7]: inactive
